# Assay results taken from ChEMBL document CHEMBL5678799 (Biochem J, 2009).
# How the values were obtained:
# [1] = molecular target: Tyrosine-protein kinase Yes (Homo sapiens) (UniProt P07947); experiment: Inhibition of recombinant human N-terminal His6-tagged YES1 (1 to 543 residues) expressed in baculovirus infected Sf21 cells assessed as remaining activity at 1 uM using Poly(Glu,Tyr) as substrate incubated for 30 mins in presence of [gamma-33P]ATP by filter binding assay relative to control
# Summary of the method: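 Radiometric panel assay run robotically at 21 °C for 30 min, linear in time and enzyme. […] Activity is expressed as percentage of the compound-omitted control, averaged from triplicates ± S.D.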
# [2] = molecular target: MAP kinase-activated protein kinase 2 (Homo sapiens) (UniProt P49137); experiment: Inhibition of recombinant human N-terminal GST/C-terminal Myc-tagged MAPKAPK2 (46 to 400 residues) expressed in Escherichia coli assessed as remaining activity at 1 uM using KKLNRTLSVA as substrate incubated for 30 mins in presence of [gamma-33P]ATP by filter binding method relative to control
# MAP kinase-activated protein kinase 2 (Homo sapiens), sequence (P49137 whole entry, looked up, the tested form may be a part): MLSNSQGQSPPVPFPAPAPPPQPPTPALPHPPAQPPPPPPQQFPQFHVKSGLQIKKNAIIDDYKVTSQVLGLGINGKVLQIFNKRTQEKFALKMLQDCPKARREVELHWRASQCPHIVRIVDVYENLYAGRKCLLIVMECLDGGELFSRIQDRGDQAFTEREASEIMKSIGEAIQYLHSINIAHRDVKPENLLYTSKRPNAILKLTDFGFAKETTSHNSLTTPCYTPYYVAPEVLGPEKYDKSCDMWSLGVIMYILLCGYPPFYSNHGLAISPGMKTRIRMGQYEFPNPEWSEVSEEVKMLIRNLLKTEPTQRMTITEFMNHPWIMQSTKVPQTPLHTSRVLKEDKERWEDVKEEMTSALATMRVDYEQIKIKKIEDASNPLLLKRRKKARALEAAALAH
# Summary of the method: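 Incubations ran robotically for 30 min at room temperature (21 °C) under linear conditions. Results are percent activity remaining versus controls without compound, as the mean of triplicates ± S.D.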
# [3] = molecular target: Mitogen-activated protein kinase 11 (Homo sapiens) (UniProt Q15759); experiment: Inhibition of recombinant human N-terminal GST-tagged P38beta (1 to 364 residues) expressed in Escherichia coli assessed as remaining activity at 1 uM using MBP as substrate incubated for 30 mins in presence of [gamma-33P]ATP by filter binding method relative to control
# Mitogen-activated protein kinase 11 (Homo sapiens), sequence (Q15759 whole entry, the tested form may be a part): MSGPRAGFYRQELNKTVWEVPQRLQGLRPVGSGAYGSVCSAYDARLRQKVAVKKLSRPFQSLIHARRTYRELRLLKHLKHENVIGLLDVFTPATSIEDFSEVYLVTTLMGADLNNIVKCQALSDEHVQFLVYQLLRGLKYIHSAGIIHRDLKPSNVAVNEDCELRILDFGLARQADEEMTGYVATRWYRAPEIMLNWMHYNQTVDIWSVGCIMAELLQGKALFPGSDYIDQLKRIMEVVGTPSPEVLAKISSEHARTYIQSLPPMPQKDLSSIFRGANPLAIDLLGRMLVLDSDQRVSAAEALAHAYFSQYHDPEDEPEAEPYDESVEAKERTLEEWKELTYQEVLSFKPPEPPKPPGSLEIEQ
# Summary of the method: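 Panel assays were run for 30 min at 21 °C, within the linear range for time and enzyme. […] Results are percent activity remaining relative to compound-free control, averaged from triplicate ± S.D.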
# [4] = molecular target: Mitogen-activated protein kinase 13 (Homo sapiens) (UniProt O15264); experiment: Inhibition of recombinant human GST-tagged P38delta (1 to 365 residues) expressed in Escherichia coli assessed as remaining activity at 1 uM using MBP as substrate incubated for 30 mins in presence of [gamma-33P]ATP by filter binding method relative to control
# Mitogen-activated protein kinase 13 (Homo sapiens), sequence (O15264 whole entry, the tested form may be a part): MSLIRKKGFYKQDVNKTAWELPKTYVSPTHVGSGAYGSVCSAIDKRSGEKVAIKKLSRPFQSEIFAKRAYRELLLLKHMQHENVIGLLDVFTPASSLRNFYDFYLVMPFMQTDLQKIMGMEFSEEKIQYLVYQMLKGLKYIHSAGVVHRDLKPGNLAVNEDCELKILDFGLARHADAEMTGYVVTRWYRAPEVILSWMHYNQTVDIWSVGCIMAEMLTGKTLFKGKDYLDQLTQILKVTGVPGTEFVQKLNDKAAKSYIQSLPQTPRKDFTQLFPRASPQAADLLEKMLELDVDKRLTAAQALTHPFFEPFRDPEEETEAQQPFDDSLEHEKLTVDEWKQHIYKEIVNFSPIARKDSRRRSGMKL
# Summary of the method: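 Kinase panel run robotically at 21 °C for 30 min, linear in time and enzyme. […] Compound tested at 1 or 10 µM. Activity given as percentage of incubations without compound, mean of triplicates ± S.D.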
# [5] = molecular target: Ephrin type-A receptor 2 (Homo sapiens) (UniProt P29317); experiment: Inhibition of recombinant human N-terminal GST-tagged EPHA2 (591 to 976 residues) expressed in Escherichia coli assessed as remaining activity at 10 uM using Poly (Glu,Tyr) as substrate incubated for 30 mins in presence of [gamma-33P]ATP by filter binding method relative to control
# Ephrin type-A receptor 2 (Homo sapiens), sequence (P29317 whole entry, the tested form may be a part): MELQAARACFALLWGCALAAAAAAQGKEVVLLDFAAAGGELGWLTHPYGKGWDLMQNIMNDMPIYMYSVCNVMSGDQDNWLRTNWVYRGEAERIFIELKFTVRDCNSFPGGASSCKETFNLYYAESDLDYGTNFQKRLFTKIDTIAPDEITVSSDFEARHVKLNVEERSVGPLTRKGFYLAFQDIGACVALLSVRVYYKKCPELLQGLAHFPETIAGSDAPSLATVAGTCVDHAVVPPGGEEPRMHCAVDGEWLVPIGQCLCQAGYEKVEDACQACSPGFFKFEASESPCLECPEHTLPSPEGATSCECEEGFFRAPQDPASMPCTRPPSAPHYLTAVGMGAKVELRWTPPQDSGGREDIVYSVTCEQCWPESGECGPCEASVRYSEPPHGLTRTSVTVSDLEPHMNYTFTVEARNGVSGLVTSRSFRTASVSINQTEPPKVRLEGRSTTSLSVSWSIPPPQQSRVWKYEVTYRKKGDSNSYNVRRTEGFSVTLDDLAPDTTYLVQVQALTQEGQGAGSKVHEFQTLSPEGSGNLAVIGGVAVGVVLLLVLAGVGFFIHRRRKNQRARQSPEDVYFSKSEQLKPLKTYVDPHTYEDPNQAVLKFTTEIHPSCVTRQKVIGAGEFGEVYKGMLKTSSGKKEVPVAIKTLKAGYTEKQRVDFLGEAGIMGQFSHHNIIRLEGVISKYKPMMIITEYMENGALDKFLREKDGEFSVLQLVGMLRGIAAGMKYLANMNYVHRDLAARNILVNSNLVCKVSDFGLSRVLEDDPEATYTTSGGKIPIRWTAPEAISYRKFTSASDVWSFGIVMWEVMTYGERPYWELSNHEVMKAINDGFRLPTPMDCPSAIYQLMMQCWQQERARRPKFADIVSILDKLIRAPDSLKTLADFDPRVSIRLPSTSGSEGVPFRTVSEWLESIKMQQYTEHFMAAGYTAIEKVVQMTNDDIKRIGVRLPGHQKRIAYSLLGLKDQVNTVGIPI
# Summary of the method: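 Run robotically for 30 min at 21 °C under linear conditions. Compound at 1 or 10 µM. Percentage activity remaining versus control without compound, triplicate mean ± S.D.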
# mTORC1 (Homo sapiens) = mTORC1 (Homo sapiens) (UniProt P42345+Q8N122+Q9BVC4); details: HEK293, dose 30-1000 nM, time 30.0 min
# mTORC1 (Homo sapiens), sequence (Q8N122 whole entry, looked up, other chains not shown): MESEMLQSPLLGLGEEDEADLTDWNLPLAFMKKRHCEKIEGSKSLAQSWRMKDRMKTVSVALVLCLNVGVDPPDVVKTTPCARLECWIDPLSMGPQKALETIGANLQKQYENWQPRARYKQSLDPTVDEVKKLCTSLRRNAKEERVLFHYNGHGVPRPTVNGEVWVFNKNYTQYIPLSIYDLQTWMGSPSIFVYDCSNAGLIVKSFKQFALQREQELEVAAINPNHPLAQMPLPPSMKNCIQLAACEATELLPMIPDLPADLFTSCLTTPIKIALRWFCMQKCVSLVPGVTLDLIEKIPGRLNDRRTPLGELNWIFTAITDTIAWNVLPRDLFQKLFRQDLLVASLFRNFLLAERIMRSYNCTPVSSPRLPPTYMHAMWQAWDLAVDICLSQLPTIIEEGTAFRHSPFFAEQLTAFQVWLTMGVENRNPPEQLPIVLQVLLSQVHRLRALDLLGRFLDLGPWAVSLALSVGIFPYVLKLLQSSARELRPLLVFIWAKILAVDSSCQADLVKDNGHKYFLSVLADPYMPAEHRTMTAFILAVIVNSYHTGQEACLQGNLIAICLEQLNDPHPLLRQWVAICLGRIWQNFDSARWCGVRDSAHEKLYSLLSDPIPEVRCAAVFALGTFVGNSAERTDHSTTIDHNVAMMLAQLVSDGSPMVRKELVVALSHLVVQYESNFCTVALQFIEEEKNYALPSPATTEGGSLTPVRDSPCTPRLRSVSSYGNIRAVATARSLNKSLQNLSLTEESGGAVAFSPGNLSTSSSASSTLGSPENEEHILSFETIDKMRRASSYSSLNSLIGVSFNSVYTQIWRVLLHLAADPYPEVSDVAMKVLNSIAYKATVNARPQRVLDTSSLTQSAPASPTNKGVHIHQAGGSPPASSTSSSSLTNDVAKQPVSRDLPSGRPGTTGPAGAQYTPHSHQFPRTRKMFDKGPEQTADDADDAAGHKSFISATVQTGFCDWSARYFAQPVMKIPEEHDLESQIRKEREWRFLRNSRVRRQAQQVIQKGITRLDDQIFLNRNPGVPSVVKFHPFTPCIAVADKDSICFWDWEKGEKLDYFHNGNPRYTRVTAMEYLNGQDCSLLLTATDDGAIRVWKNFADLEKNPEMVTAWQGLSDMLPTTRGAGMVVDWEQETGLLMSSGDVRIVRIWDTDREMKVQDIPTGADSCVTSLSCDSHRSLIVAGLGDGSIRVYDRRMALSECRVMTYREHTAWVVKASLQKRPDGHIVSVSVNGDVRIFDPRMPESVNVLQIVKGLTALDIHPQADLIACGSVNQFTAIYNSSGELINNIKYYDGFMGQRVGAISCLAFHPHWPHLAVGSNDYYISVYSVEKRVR
# mTORC1 (Homo sapiens), sequence (Q9BVC4 whole entry, looked up, other chains not shown): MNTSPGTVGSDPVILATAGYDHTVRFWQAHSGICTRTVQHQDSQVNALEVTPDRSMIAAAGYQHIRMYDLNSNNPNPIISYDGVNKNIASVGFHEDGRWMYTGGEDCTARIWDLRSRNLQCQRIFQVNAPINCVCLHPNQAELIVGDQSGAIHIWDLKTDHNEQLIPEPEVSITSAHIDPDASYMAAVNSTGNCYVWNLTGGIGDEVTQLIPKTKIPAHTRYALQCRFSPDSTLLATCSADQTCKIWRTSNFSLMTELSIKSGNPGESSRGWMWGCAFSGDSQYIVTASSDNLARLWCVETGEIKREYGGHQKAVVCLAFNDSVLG
# Tyrosine-protein kinase Yes (Homo sapiens), sequence (P07947 2-543 limits assumed): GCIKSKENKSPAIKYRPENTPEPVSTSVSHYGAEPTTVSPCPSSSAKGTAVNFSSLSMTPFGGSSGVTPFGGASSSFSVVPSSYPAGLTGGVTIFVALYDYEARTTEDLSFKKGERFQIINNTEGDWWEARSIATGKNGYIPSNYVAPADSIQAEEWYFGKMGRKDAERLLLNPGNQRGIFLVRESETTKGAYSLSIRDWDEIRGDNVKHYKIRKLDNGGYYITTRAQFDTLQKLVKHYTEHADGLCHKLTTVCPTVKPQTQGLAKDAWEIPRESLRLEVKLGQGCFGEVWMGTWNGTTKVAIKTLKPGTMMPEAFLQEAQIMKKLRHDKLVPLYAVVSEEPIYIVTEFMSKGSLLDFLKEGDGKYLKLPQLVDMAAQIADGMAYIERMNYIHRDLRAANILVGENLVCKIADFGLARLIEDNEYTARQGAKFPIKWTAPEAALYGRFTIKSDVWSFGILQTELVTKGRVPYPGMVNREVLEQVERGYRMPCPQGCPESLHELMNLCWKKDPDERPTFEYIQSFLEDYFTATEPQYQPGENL
smiles,measurement,setting,value
COc1ccc(-c2ccc3c(N4CCOCC4)nc(N4C[C@@H](C)O[C@@H](C)C4)nc3n2)cc1CO [Ku-0063794],Activity,[1],94%
same,Activity,[2],98%
same,Activity,[3],106%
same,Activity,[4],72%
same,Activity,[5],96%
same,inhibition,mTORC1 (Homo sapiens),Dose-Dependent Effect
